Measured values of several laboratories.
Protocols differ between the studies behind these lines.
Target: Mitogen-activated protein kinase kinase kinase kinase 1 (MAP4K1, Homo sapiens, UniProt Q92918)

Compound | observed | mode | method | concentration | quantity | result
CC(=O)N1CCC(c2ccc(C(=O)NC(=N)N)cc2C(F)(F)F)CC1 | cell-free assay |  | competition with immobilised ligand | 1 µM | remaining binding | 100%
Nc1ncnc2occ(-c3ccc(NC(=O)Nc4cc(C(F)(F)F)ccc4F)cc3)c12 | cell-free assay | inhibitor |  | 20 µM | remaining signal | 0.7%
COc1cc2nccc(Oc3ccc(NC(=O)c4c5n(n(-c6ccc(F)cc6)c4=O)CCCC5)cc3)c2cc1OC | enzyme activity | inhibitor |  | 0.1 µM | inhibition | 11%
Cc1sc(C(=O)NC2COC2)cc1-n1cc(NC(=O)Nc2c(F)cccc2Cl)cn1 | enzyme activity | inhibitor |  | 10 µM | remaining activity | 99.2%
CC/C(=N\NC(=O)NCc1cccc(O)c1)c1ccc(O)c(C)c1O | enzyme activity | inhibitor |  | 0.1 µM | inhibition | 17.1%
O=C(Nc1cnn(-c2csc(C(=O)NC3COC3)c2)c1)Nc1ccccc1Cl | enzyme activity | inhibitor |  | 5 µM | remaining activity | 132%
CC(C)(O)[C@H]1CC[C@H](Nc2ccc3ncc(-c4cccc(C(F)(F)F)c4)n3n2)CC1 | enzyme activity | inhibitor |  | 1 µM | remaining activity | 79.6%
CN1CC(Oc2cnc(C#N)cc2-c2ccn3nc(NC(=O)C4CC4)cc3c2)C1 | enzyme activity | inhibitor |  | 1 µM | inhibition | 4%
Cc1ccc(C(=O)Nc2ccc(CN3CCN(C)CC3)c(C(F)(F)F)c2)cc1C#Cc1cnc2cccnn12 | enzyme activity | inhibitor |  | 23.5 nM | remaining activity | 8.5%
COc1cc(Cl)c(C(=O)N[C@@H](CN[C@H]2CC[C@@H](N)CC2)Cc2ccc(C#N)cc2)cc1-c1ccc(CN[C@H](C)c2ccc(C)cc2)o1 | enzyme activity | inhibitor |  | 1 µM | remaining activity | 96%
Cc1ccc(C(=O)NCc2ccsc2)cc1C#Cc1cn(C(C)C)c2ncnc(N)c12 | enzyme activity | inhibitor |  | 1 µM | activity vs control | 85%
CCS(=O)(=O)c1cc2cc(C[C@](O)(CC(C)(C)c3ccc(F)cc3C(N)=O)C(F)(F)F)[nH]c2cn1 | cell-free assay |  | competition with immobilised ligand | 1 µM | remaining binding | 100%
